≈ marks a conversion by molar mass, not a printed value. Values belong to the molecule of their own block, whether it stands above or below them. Calls of active or inactive are those of the source. The rule behind the calls is not given here.
Key:
Nucleic Acid [1] = assay: Inhibition of Leinamycin-induced strand breaks in 32P-labeled 25-bp oligomer duplex Sp25 DNA after 24 hrs by PAGE analysis followed by hot piperidine treatment; assay type: nucleic-acid assay
How it was run: (§1)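 5'-32P-end-labeled duplex Sp25 (100 fmol), gel-purified, incubated at 37°C for 24 h with leinamycin, Fe(II)-bleomycin or 1 mM MMS plus increasing methoxyamine in 20 mM Tris–HCl pH 7.6, 20 mM NaCl, 1 mM DTT; drug removed on Sephadex G-10; then 1 M piperidine, 90°C, 30 min; 16% urea–acrylamide gel, PhosphorImager quantification.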

Nucleic Acid [2] = assay: Inhibition of Leinamycin-induced strand breaks in 32P-labeled 25-bp oligomer duplex Sp25 DNA after 24 hrs by PAGE analysis without hot piperidine treatment; assay type: nucleic-acid assay
How it was run: (§2)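 5'-32P-end-labeled Sp25 duplex (100 fmol) exposed at 37°C for 24 h to leinamycin, Fe(II)-bleomycin or 1 mM MMS with rising methoxyamine levels in 20 mM Tris–HCl pH 7.6, 20 mM NaCl, 1 mM DTT; unreacted drug removed by Sephadex G-10; no piperidine step; denaturing 16% urea–acrylamide gel, PhosphorImager scan.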

[3] = Potentiation of leinamycin-induced cytotoxicity in human MiaPaCa cells by MTT assay; assay type: functional
How it was run: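 MiaPaCa cells grown in RPMI1640 with 10% FCS, exposed to methoxyamine (up to 25 mM), leinamycin or both; viability by MTT reduction, formazan solubilized and read at 595 nm; triplicate determinations, bars ±SE.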

Nucleic Acid [4] = assay: Inhibition of Leinamycin-induced strand breaks in 32P-labeled 25-bp oligomer duplex Sp25 DNA at 1mM by PAGE analysis followed by hot piperidine treatment; assay type: nucleic-acid assay; how it was run: as §1
Nucleic Acid [5] = assay: Inhibition of methylmethanesulfonate-induced strand breaks in 32P-labeled 25-bp oligomer duplex Sp25 DNA at 1 mM after 24 hrs by PAGE analysis followed by hot piperidine treatment; assay type: nucleic-acid assay; how it was run: as §1
Nucleic Acid [6] = assay: Inhibition of bleomycin-induced strand breaks in 32P-labeled 25-bp oligomer duplex Sp25 DNA at 1 mM after 24 hrs by PAGE analysis followed by hot piperidine treatment; assay type: nucleic-acid assay; how it was run: as §1
Nucleic Acid [7] = assay: Inhibition of leinamycin-induced strand breaks in 32P-labeled 25-bp oligomer duplex Sp25 DNA at 1mM after 24 hrs by PAGE analysis without hot piperidine treatment; assay type: nucleic-acid assay; how it was run: as §2
Nucleic Acid [8] = assay: Inhibition of bleomycin-induced strand breaks in 32P-labeled 25-bp oligomer duplex Sp25 DNA at 1 mM by PAGE analysis without hot piperidine treatment; assay type: nucleic-acid assay; how it was run: as §2
Nucleic Acid [9] = assay: Inhibition of methyl methanesulfonate-induced strand breaks in 32P-labeled 25-bp oligomer duplex Sp25 DNA at 1 mM by PAGE analysis without hot piperidine treatment; assay type: nucleic-acid assay; how it was run: as §2
CHO-AA8 [10] = assay: Ratio for chinese hamster AA8 cells to chinese hamster BER-mutant EM9 cells; assay type: functional, Cricetulus griseus
Cricetulus griseus = organism: Cricetulus griseus; assay: Cytotoxicity against chinese hamster BER-mutant EM9 cells assessed as cell survival by clonogenic survival assay; assay type: functional, cell-based
How it was run: (§3)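 CHO lines from repair-proficient and repair-mutant backgrounds, grown in RPMI1640 with 10% FCS. Cells plated in triplicate at 400 cells/well and dosed 24 h later with a range of leinamycin concentrations. Colonies grew 14 days and were stained with 1% methylene blue in 50% ethanol. Dye was eluted in isopropanol with 0.4 M HCl and read at 595 nm for relative survival.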

Xrs-5 = assay: Cytotoxicity against chinese hamster kU86-mutant Xrs-5 cells assessed as cell survival by clonogenic survival assay; assay type: functional, cell-based; conditions: Cricetulus griseus; how it was run: as §3
[11] = Cytotoxicity against chinese hamster NER-mutant UV135 cells assessed as cell survival by clonogenic survival assay; assay type: functional, cell-based; conditions: Cricetulus griseus; how it was run: as §3
[12] = Cytotoxicity against chinese hamster NER-mutant UV41 cells assessed as cell survival by clonogenic survival assay; assay type: functional, cell-based; conditions: Cricetulus griseus; how it was run: as §3
CHO-AA8 [13] = assay: Cytotoxicity against chinese hamster AA8 cells assessed as cell survival by clonogenic survival assay; assay type: functional, cell-based; conditions: Cricetulus griseus; how it was run: as §3
[14] = Cytotoxicity against human MiaPaCa cells assessed as potentiation of methoxyamine-mediated cytotoxicity by MTT assay; assay type: functional, cell-based; conditions: MIA PaCa-2
How it was run: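 MiaPaCa cells in RPMI1640 with 10% FCS were given leinamycin alone or combined with methoxyamine, a BER inhibitor, tested alone up to 25 mM. Survival was measured by MTT, reading solubilised formazan at 595 nm, in triplicate with ±SE.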

[15] = Cytotoxicity against human MiaPaCa cells by MTT assay; assay type: functional, cell-based; conditions: MIA PaCa-2
How it was run: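 MiaPaCa cells in RPMI1640 with 10% FCS were exposed to leinamycin. Viability was read by MTT reduction to formazan, with absorbance of solubilised formazan at 595 nm. Survival was determined in triplicate with ±SE.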

Nucleic Acid [16] = assay: Induction of DNA cleavage in 32P-labeled oligomer duplex Sp25 DNA at 2 ug/ml to 100 ug/ml after 24 hrs by PAGE analysis without hot piperidine treatment; assay type: nucleic-acid assay
How it was run: (§4)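 5'-32P-end-labelled, gel-purified Sp25 duplex (100 fmol) was incubated with leinamycin at 37°C in 20 mM Tris-HCl pH 7.6, 20 mM NaCl, 1 mM DTT, with no piperidine step. Unreacted drug was removed on a G-10 column. Fragments were resolved on 16% urea-PAGE and quantified by phosphorimaging.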

Nucleic Acid [17] = assay: Induction of DNA cleavage in 32P-labeled oligomer duplex Sp25 DNA at 2 ug/ml to 100 ug/ml after 24 hrs by PAGE analysis followed by hot piperidine treatment; assay type: nucleic-acid assay
How it was run: (§5)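 5'-32P-end-labelled, gel-purified Sp25 duplex (100 fmol) was incubated with leinamycin at 37°C in 20 mM Tris-HCl pH 7.6, 20 mM NaCl, 1 mM DTT. Drug was removed on a G-10 column, then DNA was heated 30 min in 1 M piperidine. Products were run on 16% urea-PAGE and quantified by phosphorimaging.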

Nucleic Acid [18] = assay: Induction of DNA cleavage in 32P-labeled oligomer duplex Sp25 DNA up to 24 hrs by PAGE analysis without hot piperidine treatment; assay type: nucleic-acid assay; how it was run: as §4
Nucleic Acid [19] = assay: Induction of DNA cleavage in 32P-labeled oligomer duplex Sp25 DNA after 8 hrs by PAGE analysis with hot piperidine treatment; assay type: nucleic-acid assay; how it was run: as §5
[20] = Cytotoxicity against chinese hamster NER-mutant UV5 cells assessed as cell survival by clonogenic survival assay; assay type: functional, cell-based; conditions: Cricetulus griseus; how it was run: as §3

Activity (Nucleic Acid [1]): Active
Activity (Nucleic Acid [2]): Active
Activity (Nucleic Acid [4]): inactive
Activity (Nucleic Acid [5]): inactive
Activity (Nucleic Acid [6]): inactive
Activity (Nucleic Acid [7]): inactive
Activity (Nucleic Acid [8]): inactive
Activity (Nucleic Acid [9]): inactive
Compound: CON [METHOXYAMINE]
fold change (FC) [3]: 2.5

Compound: C/C1=C\[C@@H](O)C(=O)/C=C/C=C\c2csc(n2)[C@@H](C)NC(=O)C[C@@]2(CC1)[S+]([O-])SC(=O)[C@]2(C)O (some centres not stated) [LEINAMYCIN]
Ratio (CHO-AA8 [10]): >3
Activity (Cricetulus griseus): Active
Activity (Xrs-5): Active
IC50 [11]: 2 ng/mL (≈ 3.92 nM)
IC50 [12]: 3 ng/mL (≈ 5.87 nM)
IC50 (CHO-AA8 [13]): 0.01 µg/mL (≈ 19.6 nM)
IC50 [14]: 0.015 µg/mL
IC50 [15]: 0.04 µg/mL (≈ 78.3 nM)
Activity (Nucleic Acid [16]): Dose-dependent effect
Activity (Nucleic Acid [17]): Dose-dependent effect
Activity (Nucleic Acid [18]): Active
Activity (Nucleic Acid [19]): Active
IC50 [20]: 3 ng/mL (≈ 5.87 nM)

— ChEMBL document CHEMBL2203121, “DNA cleavage induced by antitumor antibiotic leinamycin and its biological consequences” (Bioorg Med Chem, 2012)
